ChEMBL document CHEMBL3875170, “2-Methyl-4/5-nitroimidazole derivatives potentiated against sexually transmitted Trichomonas: Design, synthesis, biology and 3D-QSAR study” (Eur J Med Chem, 2016)
In brackets after ≈: the same amount, converted by molar mass.

What was measured:
Trichomonas vaginalis [1] = experiment: Antiparasitic activity against metronidazole sensitive Trichomonas vaginalis ATCC 33592 after 48 hrs by trypan blue exclusion assay; type: functional; conditions: ATCC 33592, 48 h
Trichomonas vaginalis [2] = experiment: Antiparasitic activity against metronidazole resistant Trichomonas vaginalis ATCC 50143 after 48 hrs by trypan blue exclusion assay; type: functional; conditions: ATCC 50143, 48 h
Outline: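 T. vaginalis trophozoites ([…]), log phase, grown in TYM with 10% FCS, vitamin mix and penicillin/streptomycin at 37 °C. Test agents from DMSO stocks serially diluted in TYM; DMSO/TYM vehicle controls. Anaerobic incubation at 37 °C with microscopic viability checks from 3 to 48 h by trypan blue exclusion. MIC is the lowest concentration killing all cells by 48 h. Repeated three times.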

[3] = Cytotoxicity against human HeLa cells after 24 hrs by MTT assay; type: toxicity, cell-based
Outline: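 HeLa cells seeded at 2 × 10⁴ per well in DMEM with 10% FCS, in triplicate, and held 24 h at 37 °C in 5% CO₂. Exposed to compound dilutions for 24 h; controls received 0.05% DMSO. MTT in PBS pH 7.4 added, formazan dissolved in DMSO, OD540 read. IC50 taken as the concentration killing 50% of cells.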

[4] = Selectivity index, ratio of IC50 for human HeLa cells to MIC for metronidazole sensitive Trichomonas vaginalis ATCC 33592; type: toxicity, cell-based; conditions: read-out: Selectivity Index
Outline: (§1)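 SI is HeLa IC50 divided by parasite MIC. HeLa cells seeded at 2 × 10⁴/well in triplicate in DMEM with 10% FCS, 24 h at 37 °C in 5% CO2. Medium then replaced with compound dilutions (0.05% DMSO controls) for 24 h. Viability by MTT read at OD540; IC50 is the concentration killing 50% of cells. MIC from 48 h trypan blue parasite killing in TYM.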

[5] = Selectivity index, ratio of IC50 for human HeLa cells to MIC for metronidazole resistant Trichomonas vaginalis ATCC 50143; type: toxicity, cell-based; conditions: read-out: Selectivity Index; outline: as §1
Trichomonas vaginalis [6] = experiment: Potency index, ratio of metronidazole MIC to compound MIC for metronidazole sensitive Trichomonas vaginalis ATCC 33592; type: functional
Trichomonas vaginalis [7] = experiment: Potency index, ratio of metronidazole MIC to compound MIC for metronidazole resistant Trichomonas vaginalis ATCC 50143; type: functional

Row | SMILES | MIC (Trichomonas vaginalis [1]) [µM] | MIC (Trichomonas vaginalis [2]) [µM] | IC50 at 24 h [3] [mM] | selectivity ratio [4] | selectivity ratio [5] | Ratio (Trichomonas vaginalis [6]) | Ratio (Trichomonas vaginalis [7])
1 | Cc1ncc([N+](=O)[O-])n1CC(O)CN1CCN(c2ccccn2)CC1 (racemic) | 18.1 (≈ 6.26 µg/mL) | 72.2 (≈ 25 µg/mL) | 1.83 | 101 | 25 | <=2.4 | <=12.7
2 | Cc1ncc([N+](=O)[O-])n1CC(O)CN1CCN(c2cccc(Cl)c2Cl)CC1 (racemic) | 18.9 (≈ 7.81 µg/mL) | 151 (≈ 62.5 µg/mL) | > 5 | > 265 | > 33 | <=2.4 | <=12.7
3 | CCCCN1CCN(C(=S)SCC(O)Cn2c([N+](=O)[O-])cnc2C)CC1 (racemic) | 15.6 (≈ 6.26 µg/mL) | 31.2 (≈ 12.5 µg/mL) | 1.91 | 122 | 61 | <=2.4 | <=12.7
4 | Cc1nc([N+](=O)[O-])cn1CC(O)CSC(=S)N1CCN(c2ccccc2)CC1 (racemic) | 22.7 (≈ 9.56 µg/mL) | 297 (≈ 125 µg/mL) | > 5 | > 227 | > 16 |  | <=12.7
5 | Cc1ncc([N+](=O)[O-])n1CC(O)CSC(=S)N1CCC(C)CC1 (racemic) | 17.4 (≈ 6.26 µg/mL) | 69.8 (≈ 25 µg/mL) | 1.82 | 104 | 26 | <=2.4 | 2.5 - 12.6
6 | Cc1ncc([N+](=O)[O-])n1CC(O)CN1C(C)CCCC1C (racemic) | 42.2 (≈ 12.5 µg/mL) | 84.5 (≈ 25 µg/mL) | > 5 | > 119 | > 59 |  | <=12.7
7 | Cc1ncc([N+](=O)[O-])n1CC(O)CN1CCN(c2ncccn2)CC1 (racemic) | 22.5 (≈ 7.82 µg/mL) | 90 (≈ 31.3 µg/mL) | 3.93 | 174 | 43 |  | <=12.7
8 | Cc1ncc([N+](=O)[O-])n1CC(O)CN1CCC(Cc2ccccc2)CC1 (racemic) | 34.9 (≈ 12.5 µg/mL) | 140 (≈ 50.1 µg/mL) | 1.43 | 40 | 10 |  | <=12.7
9 | Cc1ncc([N+](=O)[O-])n1CC(O)CN1CCCCC1 (racemic) | 23.3 (≈ 6.26 µg/mL) | 187 (≈ 50.1 µg/mL) | > 5 | > 217 | > 26 |  | <=12.7
10 | Cc1ncc([N+](=O)[O-])n1CC(O)Cn1cnc([N+](=O)[O-])c1 (racemic) | 26.4 (≈ 7.81 µg/mL) | 106 (≈ 31.3 µg/mL) | > 5 | > 192 | > 47 |  | <=12.7
11 | Cc1ncc([N+](=O)[O-])n1CC(O)CSC(=S)N1CCN(c2ccccn2)CC1 (racemic) | 29.6 (≈ 12.5 µg/mL) | 148 (≈ 62.6 µg/mL) | 2.97 | 100 | 20 |  | <=12.7
12 | Cc1ncc([N+](=O)[O-])n1CC(O)Cn1cnc2ccccc21 (racemic) | 25.9 (≈ 7.82 µg/mL) | 83 (≈ 25 µg/mL) | 4.53 | 181 | 54 |  | <=12.7
